Measurements from different studies.
Each line is one published result; the experiments were not run side by side. pIC50: −log10 of the molar value.
Read-out: cell growth or viability

With `O=C(N[C@@H](Cc1ccccc1)C(=O)c1nccs1)[C@H](Cc1ccccc1)NC(=O)N1CCOCC1` the CC50 was over 64 µM (MRC-5 SV2).
`Nc1ncnc2c1ncn2[C@@H]1O[C@H](CO)[C@@H](O)[C@H]1O` has a pIC50 of 3.88 (WI-38; WST-1; 48 h).
The CC50 of `O=C(N[C@H](CCc1ccccc1)C(=O)c1cc(Cc2ccccc2)on1)[C@H](Cc1ccccc1)NC(=O)N1CCOCC1` is reported as over 64 µM (MRC-5 SV2).
`O=c1[nH]cc(F)c(=O)[nH]1` gave a pIC50 of 4.20 (WI-38; WST-1; 48 h).
For `C[Si](C)(C)c1cc(C(=O)[C@H](Cc2ccccc2)NC(=O)[C@H](Cc2ccccc2)NC(=O)N2CCOCC2)no1` (mixture of isomers), the CC50 was over 64 µM (MRC-5 SV2).
With `C/C=C(/C)C(=O)O[C@@H]1[C@H](OC(C)=O)c2c(ccc3ccc(=O)oc23)OC1(C)C` the pIC50 was 3.92 (WI-38; WST-1).
With `COC(=O)c1c(C)ncn1CC(c1c[nH]c2ccc(C)cc12)c1c[nH]c2ccc(C)cc12` the CC50 was over 20 µM (HaCaT; MTS; 24 h).
For `N#CC(C(=O)Nc1cccc(C(F)(F)F)c1)=C1Sc2nc3ccc(S(=O)(=O)N4CCCC4)cc3nc2S1`, the viability was 55.4% (WI-38; MTT; 50 µM, 24 h).
For `C[C@@H]1[C@H](O)[C@@H](C)/C=C/C=C/C=C/C=C/C=C/C=C/C=C/[C@H](O[C@@H]2O[C@H](C)[C@@H](O)[C@H](N)[C@@H]2O)C[C@@H]2O[C@](O)(C[C@@H](O)C[C@@H](O)[C@H](O)CC[C@@H](O)C[C@@H](O)CC(=O)O[C@H]1C)C[C@H](O)[C@H]2C(=O)O`, the CC50 was 7.95 µM (HaCaT; MTS; 24 h).
`CC1(C)CC[C@]2(C)CC[C@]3(C)[C@H]4CC=C5[C@@H](CC[C@H](O)C5(C)C)[C@]4(C)CC[C@@]3(C)[C@@H]2C1` gave a pIC50 of 4.20 (WI-38; WST-1).
`CCOC(=O)c1c(C)ncn1CC(c1cn(C)c2ccc([N+](=O)[O-])cc12)c1cn(C)c2ccc([N+](=O)[O-])cc12` has a CC50 of over 20 µM (HaCaT; MTS; 24 h).
For `O=c1c(O)c(-c2ccc(O)cc2)oc2cc(O)cc(O)c12`, the pIC50 was 4.02 (WI-38; WST-1; 48 h).
With `O=C1CCCCC1=C1Sc2nc3ccc(S(=O)(=O)N4CCCC4)cc3nc2S1` the viability was 100% (WI-38; MTT; 3.125 µM, 24 h).
`O=C(N[C@@H](Cc1ccccc1)C(=O)c1nc2ccccc2s1)[C@H](Cc1ccccc1)NC(=O)N1CCOCC1` gave a CC50 of over 64 µM (MRC-5 SV2).
For `COc1cccc2c1C(=O)c1c(O)c3c(c(O)c1C2=O)C[C@@](O)(C(=O)CO)C[C@@H]3O[C@H]1C[C@H](N)[C@H](O)[C@H](C)O1`, the viability was 7.8% (WI-38; MTT; 100 µM, 24 h).
For `O=C(N[C@@H](CCc1ccccc1)C(=O)c1cc(-c2ccccc2)on1)[C@H](Cc1ccccc1)NC(=O)N1CCOCC1` (single isomer, unassigned), the CC50 was over 64 µM (MRC-5 SV2).
For `Cc1cn(CC(c2cn(C)c3ccccc23)c2cn(C)c3ccccc23)nn1`, the CC50 was over 20 µM (HaCaT; MTS; 24 h).
`COC(=O)[C@]1(O)C[C@@H](O)[C@@H](O)[C@H](OC(=O)/C=C/c2ccc(O)c(O)c2)C1` gave a pIC50 of 3.96 (WI-38; WST-1).
`CCOC(=O)C(C(C)=O)=C1Sc2nc3ccc(S(=O)(=O)N4CCCC4)cc3nc2S1` gave a viability of 60.1% (WI-38; MTT; 25 µM, 24 h).
With `O=c1cc(-c2ccc(O)c(O)c2)oc2cc(O)cc(O)c12` the pIC50 was 4.04 (WI-38; WST-1; 48 h).
`O=C(N[C@@H](Cc1ccccc1)C(=O)c1nc2ccccc2o1)[C@H](Cc1ccccc1)NC(=O)N1CCOCC1` gave a CC50 of over 64 µM (MRC-5 SV2).
